Measured values reported in ChEMBL document CHEMBL4823318, “Kinetic and structural investigations of novel inhibitors of human epithelial 15-lipoxygenase-2” (Bioorg Med Chem, 2021).

Columns and labels:
[1] = tested on: HEK-293T; assay: Cytotoxicity against human HEK293T cells expressing human 15-LOX-2 at 10 uM measured after 1 hr by cell survival assay; type: cell-based
In short: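 HEK293T cells stably overexpressing h15-LOX-2 were kept in MEM with 10% FBS, 2 mM glutamine, penicillin/streptomycin and 640 ug/ml G418. Cells were exposed to 0.2% DMSO, 10 μM or 20 μM inhibitor for 1 h. Medium was then replaced and cells were checked daily for death.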

[2] = molecular target: T1, Polyunsaturated fatty acid lipoxygenase ALOX8 (Mus musculus, UniProt O35936); assay: Inhibition of mouse 15-LOX2 assessed as enzymatic rate using arachidonic acid as substrate by UV/Vis spectrophotometric analysis
T1 sequence (O35936 whole entry): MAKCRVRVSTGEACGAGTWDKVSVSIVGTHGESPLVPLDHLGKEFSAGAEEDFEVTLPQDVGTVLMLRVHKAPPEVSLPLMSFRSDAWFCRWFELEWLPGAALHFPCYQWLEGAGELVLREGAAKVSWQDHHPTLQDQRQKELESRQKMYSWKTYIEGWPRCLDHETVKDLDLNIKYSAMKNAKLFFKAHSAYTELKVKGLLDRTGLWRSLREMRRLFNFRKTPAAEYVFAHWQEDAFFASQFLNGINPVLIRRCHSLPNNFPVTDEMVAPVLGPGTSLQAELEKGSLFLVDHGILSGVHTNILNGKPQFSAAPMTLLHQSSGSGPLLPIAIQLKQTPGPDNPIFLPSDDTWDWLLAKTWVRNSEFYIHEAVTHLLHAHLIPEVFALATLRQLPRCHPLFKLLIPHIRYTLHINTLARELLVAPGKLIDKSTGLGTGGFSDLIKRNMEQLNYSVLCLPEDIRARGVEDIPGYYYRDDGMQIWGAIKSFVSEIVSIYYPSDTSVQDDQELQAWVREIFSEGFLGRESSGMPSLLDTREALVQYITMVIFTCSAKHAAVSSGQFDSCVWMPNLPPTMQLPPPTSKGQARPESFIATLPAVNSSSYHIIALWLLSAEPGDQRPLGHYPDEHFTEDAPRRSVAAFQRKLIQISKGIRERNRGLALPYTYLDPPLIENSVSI

[3] = molecular target: Prostaglandin G/H synthase 1 (Ovis aries) (UniProt P05979); assay: Inhibition of ovine COX-1 assessed as enzymatic rate using arachidonic acid as substrate by oxygen electrode measurement of oxygen consumption
[4] = species: Homo sapiens; assay: Selectivity ratio of IC50 for inhibition of human 5-LOX to IC50 for inhibition of human 15-LOX-2
[5] = species: Homo sapiens; assay: Selectivity ratio of IC50 for inhibition of human 15-LOX-1 to IC50 for inhibition of human 15-LOX-2
In short: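 h15-LOX-1 (~60 nM total protein) was run at 23 °C, stirred, in 25 mM HEPES pH 7.5, 0.01% Triton X-100 and 10 μM AA. Diene product was read at 234 nm. Inhibition at 25 μM inhibitor was taken against the DMSO rate, in duplicate.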

[6] = species: Homo sapiens; assay: Selectivity ratio of IC50 for inhibition of human 12-LOX to IC50 for inhibition of human 15-LOX-2
In short: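 Conjugated diene formation was followed at 234 nm. Rates were compared with the DMSO control at a single 25 μM inhibitor concentration, in duplicate.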

[7] = molecular target: T2, Polyunsaturated fatty acid lipoxygenase ALOX15B (Homo sapiens) (UniProt O15296); assay: Competitive inhibition of human 15-LOX-2 assessed as equilibrium dissociation constant from catalytic site by measuring 15-HpETE by Dixon plots and Dixon replots analysis
T2 sequence (whole entry): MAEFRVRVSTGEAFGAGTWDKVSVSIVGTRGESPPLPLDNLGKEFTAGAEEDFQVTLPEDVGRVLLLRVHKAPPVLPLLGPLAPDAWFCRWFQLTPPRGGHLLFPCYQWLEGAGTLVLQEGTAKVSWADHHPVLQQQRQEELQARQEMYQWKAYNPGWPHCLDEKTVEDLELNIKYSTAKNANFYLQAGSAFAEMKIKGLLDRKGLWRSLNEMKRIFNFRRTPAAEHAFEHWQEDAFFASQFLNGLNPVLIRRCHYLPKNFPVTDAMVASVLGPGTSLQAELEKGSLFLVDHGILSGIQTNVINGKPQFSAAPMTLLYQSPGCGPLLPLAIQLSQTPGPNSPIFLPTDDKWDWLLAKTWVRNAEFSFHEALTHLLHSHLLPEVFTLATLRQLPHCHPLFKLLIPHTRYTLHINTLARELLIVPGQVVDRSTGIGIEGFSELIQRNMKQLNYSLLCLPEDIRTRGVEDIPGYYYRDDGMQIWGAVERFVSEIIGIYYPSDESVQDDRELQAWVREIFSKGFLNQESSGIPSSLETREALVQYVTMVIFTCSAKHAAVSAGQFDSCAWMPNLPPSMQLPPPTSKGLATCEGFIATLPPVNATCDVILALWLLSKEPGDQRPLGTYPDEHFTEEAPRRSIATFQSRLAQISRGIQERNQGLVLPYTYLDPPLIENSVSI
In short: (§1)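 Steady-state kinetics with h15-LOX-2 at 23 °C in stirred 25 mM HEPES pH 7.5, 0.01% Triton X-100, with 0.7–20 μM AA, reaction started by adding enzyme. Initial rates at varied inhibitor levels were fit to Henri-Michaelis-Menten for Vmax and Km. Slopes from Dixon plots (1/v vs [I]) were replotted against 1/[S]. Kic = (Km/Vmax)/replot slope; Kiu = (1/Vmax)/replot y-intercept.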

[8] = species: Homo sapiens; assay: Selectivity ratio of IC50 for inhibition of ovine COX1 to IC50 for inhibition of human 15-LOX-2
[9] = species: Homo sapiens; assay: Selectivity ratio of IC50 for inhibition of human COX2 to IC50 for inhibition of human 15-LOX-2
In short: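 Ovine COX-1 or human recombinant COX-2 (~3 μg) was used in 0.1 M Tris-HCl pH 8.0 with 5 mM EDTA, 2 mM phenol and 1 μM hemin at 37 °C. Inhibitor was preincubated with enzyme for 5 min, then ~100 μM AA was added. O2 consumption was recorded with an oxygen electrode, and rates were compared to the DMSO control, in duplicate.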

[10] = molecular target: T2, Polyunsaturated fatty acid lipoxygenase ALOX15B (Homo sapiens); assay: Uncompetitive inhibition of human 15-LOX-2 assessed as equilibrium dissociation constant from secondary site by measuring 15-HpETE by Dixon plots and Dixon replots analysis; in short: as §1

| SMILES | Activity [1] | IC50 [2] [µM] | IC50 [3] [µM] | Ratio IC50 [4] | Ratio IC50 [5] | Ratio IC50 [6] | Kic [7] [µM] | Ratio IC50 [8] | Ratio IC50 [9] | Kiuc [10] [µM] |
| --- | --- | --- | --- | --- | --- | --- | --- | --- | --- | --- |
| Brc1ccc(CSc2nccn2-c2ccccc2)cc1 | Non-Toxic | > 50 | > 100 | – | – | – | – | – | – | – |
| Cc1ccc(CSc2ncn(-c3ccccc3)n2)cc1 | Non-Toxic | – | – | – | – | – | – | – | – | – |
| FC(F)(F)c1ccc(CSc2nccn2-c2ccccc2)cc1 | Non-Toxic | > 50 | > 100 | > 50 | > 50 | > 50 | 0.7 | > 50 | > 50 | – |
| CCc1ccc(CSc2nccn2-c2ccccc2)cc1 | Non-Toxic | > 50 | > 100 | > 50 | > 50 | > 50 | 0.9 | > 50 | > 50 | 3.4 |
